From ChEMBL document CHEMBL1123365, “Synthesis and opioid antagonist potencies of naltrexamine bivalent ligands with conformationally restricted spacers” (1986) come the findings set out here.

Assay [1] is filed under the species Cavia porcellus. The assay is described as follows: Compound was tested for its antagonistic activity with ethylketazocine (EK) activity on the electrically stimulated guinea pig ileal longitudinal muscle (GPI). The assay is classed as functional, Muscle tissue. The essentials:
(§1)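 Guinea pig ileal longitudinal muscle (GPI) strip. Ligand at 5 nM was preincubated with the tissue for 30 min, then an ethylketazocine (κ-selective) concentration-response curve was run. The IC50 ratio is the EK IC50 with antagonist over the control EK IC50 in the same GPI preparation. Relative potency is expressed against the monovalent reference ligand. Mean ± SE, n = 3.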

Assay [2] is filed under the species Cavia porcellus. The assay is described as follows: Compound was tested for its antagonistic activity with morphine on the electrically stimulated guinea pig ileal longitudinal muscle (GPI). The assay is classed as functional, Muscle tissue. The essentials:
(§2)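 Guinea pig ileal longitudinal muscle (GPI) strip. Each ligand at 5 nM was incubated with the tissue for 30 min before a morphine (μ-selective) concentration-response curve was run. The IC50 ratio is the morphine IC50 with antagonist divided by the control IC50 in the same preparation. Relative potency is the ratio relative to the monovalent reference ligand. Mean ± SE of three determinations.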

Assay [3] in a line: Ratio of IC50 of compound in presence of ethylketazocine (EK) on the electrically stimulated guinea pig ileal longitudinal muscle (GPI) to that of IC50 of control value. The assay is classed as functional. The essentials:
as §1

Assay [4] can be described thus: Ratio of IC50 of compound in presence of morphine on the electrically stimulated guinea pig ileal longitudinal muscle (GPI) to that of IC50 of control value. The assay is classed as functional. The essentials:
as §2

On to `O=C(/C=C/C(=O)NCC(=O)NCC(=O)NC1CCC2(O)C3Cc4ccc(O)c5c4C2(CCN3CC2CC2)C1O5)NCC(=O)NCC(=O)NC1CCC2(O)C3Cc4ccc(O)c5c4C2(CCN3CC2CC2)C1O5` (stereo not given), for which the Relative potency in the assay listed under Cavia porcellus [1] was found to be 13.1; in the assay filed under Cavia porcellus [2], 43. In addition, the Ratio came out at 19.6 in assay [3] and 100 in assay [4].
Regarding `O=C(/C=C/C(=O)NCC(=O)NCC(=O)NCC(=O)NCC(=O)NC1CCC2(O)C3Cc4ccc(O)c5c4C2(CCN3CC2CC2)C1O5)NCC(=O)NCC(=O)NCC(=O)NCC(=O)NC1CCC2(O)C3Cc4ccc(O)c5c4C2(CCN3CC2CC2)C1O5` (stereo not given), the results for the Relative potency in the assay listed under Cavia porcellus [1] and in the assay filed under Cavia porcellus [2] were 2.2 and 9.9, respectively. In addition, the Ratio is 3.3 in assay [3] and 22.7 in assay [4].
On to `O=C(/C=C/C(=O)NC1CCC2(O)C3Cc4ccc(O)c5c4C2(CCN3CC2CC2)C1O5)NC1CCC2(O)C3Cc4ccc(O)c5c4C2(CCN3CC2CC2)C1O5` (stereo not given), for which the results for the Relative potency in the assay listed under Cavia porcellus [1] and in the assay listed under Cavia porcellus [2] were 2.3 and 2.1, respectively. For the same compound, the Ratio in assay [3] came to 3.4; in assay [4], 4.8.
Consider `O=C(/C=C/C(=O)NCC(=O)NC1CCC2(O)C3Cc4ccc(O)c5c4C2(CCN3CC2CC2)C1O5)NCC(=O)NC1CCC2(O)C3Cc4ccc(O)c5c4C2(CCN3CC2CC2)C1O5` (stereo not given), for which the Relative potency in the assay filed under Cavia porcellus [2] is listed as 3.6. Also, the Ratio amounted to 6.6 in assay [3] and 8.2 in assay [4].
